The values below come from ChEMBL document CHEMBL4340554, “Design, synthesis and biological evaluation of novel 4,5-dihydro-[1,2,4]triazolo[4,3-f]pteridine derivatives as potential BRD4 inhibitors” (Bioorg Med Chem, 2019).

Structures are written as SMILES. The source made the active and inactive calls. The calls are words filed in the database; no cut-off is given here.

The subject of test [1] is MV4-11. The experiment in a line: Antiproliferative activity against human MV4-11 cells incubated for 72 hrs by CCK-8 assay. Type of test: functional, cell-based. The conditions noted are these: MV4-11, 72 h. On the technique in general: Tetrazolium assays rely on reduction of a dye to a coloured formazan, in cell work by metabolically active cells.
A short description of test [2]: Inhibition of […] BRD4 bromodomain 1 incubated for 60 mins by TR-FRET assay.
Test [3] relates to HL-60. The experiment in a line: Antiproliferative activity against human HL60 cells incubated for 72 hrs by CCK-8 assay. The class given is functional, cell-based. The conditions noted are these: HL-60, 72 h.
Test [4] deals with MV4-11. The experiment in a line: Induction of apoptosis in human MV4-11 cells assessed as viable cells level at 1 uM incubated for 24 hrs by Annexin V-FITC and propidium iodide staining based flow cytometry (reference value: 97.7%). The class given is functional. For orientation: In flow cytometry, cells or beads pass a laser one at a time.
Test [5] has as its system MV4-11. The experiment in a line: Induction of apoptosis in human MV4-11 cells assessed as early apoptotic cells level at 1 uM incubated for 24 hrs by Annexin V-FITC and propidium iodide staining based flow cytometry (reference value: 0.8%). The class given is functional.
Test [6] deals with MV4-11. The experiment in a line: Induction of apoptosis in human MV4-11 cells assessed as late apoptotic cells level at 1 uM incubated for 24 hrs by Annexin V-FITC and propidium iodide staining based flow cytometry (reference value: 1.5%). The class given is functional.
For test [7], the system named is MV4-11. The experiment in a line: Induction of apoptosis in human MV4-11 cells assessed as necrotic cells level at 1 uM incubated for 24 hrs by Annexin V-FITC and propidium iodide staining based flow cytometry (reference value: 0.0%). The class given is functional.
Test [8] concerns MV4-11. The experiment in a line: Induction of apoptosis in human MV4-11 cells assessed as viable cells level at 5 uM incubated for 24 hrs by Annexin V-FITC and propidium iodide staining based flow cytometry (reference value: 97.7%). Type of test: functional.
In test [9] the test system is MV4-11. The experiment in a line: Induction of apoptosis in human MV4-11 cells assessed as early apoptotic cells level at 5 uM incubated for 24 hrs by Annexin V-FITC and propidium iodide staining based flow cytometry (reference value: 0.8%). Type of test: functional.
The test system of test [10] is MV4-11. The experiment in a line: Induction of apoptosis in human MV4-11 cells assessed as late apoptotic cells level at 5 uM incubated for 24 hrs by Annexin V-FITC and propidium iodide staining based flow cytometry (reference value: 1.5%). Type of test: functional.
Test [11] relates to MV4-11. The experiment in a line: Induction of apoptosis in human MV4-11 cells assessed as necrotic cells level at 5 uM incubated for 24 hrs by Annexin V-FITC and propidium iodide staining based flow cytometry (reference value: 0.0%). Type of test: functional.
The subject of test [12] is MV4-11. The experiment in a line: Induction of cell cycle arrest in human MV4-11 cells assessed as accumulation at G1 phase incubated for 24 hrs by propidium iodide staining based flow cytometry. The class given is functional. A digest of the protocol: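 MV4;11 cells, used within two months of culture, grown in IMDM with 10% FBS and 1% penicillin-streptomycin at 37℃ under CO2. Cells were treated with compound for 24 h and then processed with a cell cycle detection kit following the kit protocol. Phase distribution was analysed by flow cytometry.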

Test [13] relates to MV4-11. The experiment in a line: Reduction in c-Myc protein expression in human MV4-11 cells at 1 to 10 uM incubated for 4 hrs Western blotting. The class given is functional, cell-based. Put shortly: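 MV4;11 leukemia cells (used within two months) were grown in IMDM with 10% FBS and 1% penicillin-streptomycin at 37℃ and 5% CO2. Log-phase cells were cultured 24 h, then treated for 4 h. They were lysed at 4℃ and protein was quantified by BCA. Lysates were run on SDS-PAGE (10% separating, 4% stacking gel) and transferred to PVDF. Membranes were blocked 2 h in 5% milk/TBST, probed overnight at 4℃ with anti-c-myc and anti-β-actin, and given secondary antibody for 2 h.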
A general note: Immunoblotting shows a protein as a band on a membrane.

For the compound `COc1ccc(Nc2ncc3c(n2)N(C2CCCC2)Cc2nnc(C)n2-3)cc1`, the half-maximal inhibitory concentration (IC50) was determined as 4.84 µM in test [1], 0.16 µM in test [2] and 18.7 µM in [3].

As for `Cc1nnc2n1-c1cnc(Nc3ccc(C(C)(C)C)cc3)nc1N(C1CCCC1)C2`, the IC50 in test [1], in [2] and in test [3] was more than 30 µM in each case.

`Cc1ccccc1Nc1ncc2c(n1)N(C1CCCC1)Cc1nnc(C)n1-2`: the values for the half-maximal inhibitory concentration (IC50) in test [1], in [2] and in test [3] were 8.46 µM, 0.41 µM and more than 30 µM, respectively.

In the case of `COc1ccccc1Nc1ncc2c(n1)N(C1CCCC1)Cc1nnc(C)n1-2`, the results for the IC50 in test [1], in test [2] and in [3] were 4.17 µM, 0.16 µM and 19.2 µM, respectively.

Take `COc1cccc(Nc2ncc3c(n2)N(C2CCCC2)Cc2nnc(C)n2-3)c1`: the IC50 in [1] was 6.74 µM; in [2], 0.18 µM; in test [3] it was 25.5 µM.

With `Cc1nnc2n1-c1cnc(Nc3ccccc3[N+](=O)[O-])nc1N(C1CCCC1)C2`, the values for the IC50 in test [1], in [2] and in [3] were 10.7 µM, 0.18 µM and more than 30 µM, respectively.

With `Cc1nnc2n1-c1cnc(Nc3ccc(S(C)(=O)=O)cc3)nc1N(C1CCCC1)C2`, the results for the IC50 in test [1], in [2] and in [3] were 1.92 µM, 0.089 µM and 7.85 µM, respectively.

In the case of `Cc1nnc2n1-c1cnc(Nc3ccc(Cl)cc3)nc1N(C1CCCC1)C2`, the figures for the IC50 in test [1], in [2] and in test [3] were more than 30 µM, 1.54 µM and more than 30 µM, respectively.

`Cc1nnc2n1-c1cnc(Nc3ccc([N+](=O)[O-])cc3)nc1N(C1CCCC1)C2`: the results for the IC50 in [1], in test [2] and in test [3] were 21.4 µM, 0.54 µM and more than 30 µM, respectively.

As for `Cc1sc2c(c1C)C(c1ccc(Cl)cc1)=N[C@@H](CC(=O)OC(C)(C)C)c1nnc(C)n1-2`, the concentration for half-maximal inhibition (IC50) amounted to 0.57 µM in test [1], 0.066 µM in [2] and 2.91 µM in [3]. Further, the Activity in test [4] was found to be 84.5%; in test [5], 0.2%; in test [6] it was 9.1%; in [7], 6.1%; in test [8] it was 61.6%; in test [9], 2.5%. The Activity in test [10] is 31.9%; in test [11] it was 4%; in [12] it was “Dose-dependent effect”.

For the compound `Cc1nnc2n1-c1cnc(Nc3cccc(Cl)c3)nc1N(C1CCCC1)C2`, the values for the IC50 in test [1], in test [2] and in [3] were more than 30 µM, 1.43 µM and more than 30 µM, respectively.

Consider `Cc1nnc2n1-c1cnc(Nc3ccc(N)cc3)nc1N(C1CCCC1)C2`, for which the IC50 is 1.53 µM in test [1], 0.079 µM in test [2] and 7.16 µM in test [3]. Besides, the Activity is given as 89.7% in test [4]; 0.5% in test [5]; 3.9% in [6]; 5.9% in [7]; 72.5% in test [8]; 3.8% in test [9]. Also, the values for the Activity in [10], in [11] and in test [12] were 20.4%, 3.4% and “Dose-dependent effect”, respectively. The outcome in test [13] was Active.

`Cc1cccc(Nc2ncc3c(n2)N(C2CCCC2)Cc2nnc(C)n2-3)c1`: the concentration for half-maximal inhibition (IC50) was more than 30 µM in test [1], 1.56 µM in test [2] and more than 30 µM in test [3].

As for `Cc1nnc2n1-c1cnc(Nc3ccc(C(C)C)cc3)nc1N(C1CCCC1)C2`, the IC50 was 16.2 µM in test [1], 0.86 µM in test [2] and more than 30 µM in test [3].

For `Cc1nnc2n1-c1cnc(Nc3ccc(F)cc3)nc1N(C1CCCC1)C2`, the IC50 in test [1] is more than 30 µM; in [2], 1.28 µM; in test [3] it was more than 30 µM.

Regarding `Cc1ccc(Nc2ncc3c(n2)N(C2CCCC2)Cc2nnc(C)n2-3)cc1`, the IC50 was 7.34 µM in test [1], 0.38 µM in test [2] and 29 µM in [3].

For the compound `CCCCc1ccc(Nc2ncc3c(n2)N(C2CCCC2)Cc2nnc(C)n2-3)cc1`, the IC50 in [1] is more than 30 µM; in test [2] it was 1.43 µM; in test [3], more than 30 µM.

For the compound `COc1ccc(Nc2ncc3c(n2)N(C2CCCC2)Cc2nnc(C)n2-3)cc1OC`, the IC50 in test [1] was found to be 6.79 µM; in test [2], 0.22 µM; in [3], 26.7 µM.

Turning to `Cc1nnc2n1-c1cnc(Nc3ccccc3)nc1N(C1CCCC1)C2`, the IC50 is 5.53 µM in test [1], 0.22 µM in test [2] and 21.4 µM in test [3].

The term IC50 denotes the midpoint of a concentration-inhibition curve. Higher therefore signals weaker potency.
